A selection: hits, their analogues and other compounds. The true share with any hit is near 3.6%.
Hsp70 act = transcriptional activators of Hsp70. HeLa Hsp70 promoter luciferase reporter, luminescence; scaled: vehicle 0, proteasome-inhibitor control 100%. activation, % at 10 µM. 200,000 compounds, 0.04% hits. AID 1203;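 active means activation above the mean across all tested compounds plus 3 SD, cutoff set per campaign, cut at about 5.5% in these data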;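 further: 100% = MG132 at 30 µM as the positive control and 0% = DMSO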
PolyA inh = inhibitors of polyadenylation in S. cerevisiae; S. cerevisiae SKY197-pL101 polyadenylation reporter, beta-gal luminescence; efflux-impaired pdr1/pdr3 knockout yeast; score 100 = 6 SD above DMSO; activity score, % at 12 µM; 300,000 compounds, 0.02% hits;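 active means lowest replicate activity score at least 50, where 100 means six control SD above control mean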;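 further: yeast exposed to compound for 9 h at 30 °C; higher score means more reporter readthrough which indicates perturbed polyadenylation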
HSF1 inh = HSF1 inhibition | NIH3T3-HGL HSE-luciferase, MG132-induced, luminescence 8 h; stronger effect = lower value | activity change, negative = inhibition, % at 7.5 µM (by protocol) | 300,000 compounds, 0.77% hits;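 active means more than half of replicate wells show activity change below -50%, luminescence cut by over half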;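 further: luciferase reports HSF-1 transcriptional activity via heat shock element; 0% = median of DMSO wells and -100% = zero luminescence signal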
AHR activator = human AHR activation; P35869; AHR-responsive luciferase reporter cells, luminescence; activation, % at 5 µM; 320,000 compounds, 2.5% hits; in the data active means activation above about 47%;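 further: 0% = vehicle wells and 100% = reference agonist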
PERK inhibitor = inhibitors of human PERK kinase; CHO PERK-DD fusion, SEAP luminescence translation reporter; inhibition, % at 5.6 µM; 220,000 compounds, 0.17% hits; AID 1416;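 active means inhibition above the mean inhibition of all tested compounds plus 3 SD, set separately per screening campaign, cut at about 2.9% in these data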;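 further: PERK kinase domain activated by AP20187 dimerizer at 100 nM; 0% = DMSO with dimerizer and 100% = rapamycin at 8.4 µM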
Target sequence (Q9NZJ5 whole entry, looked up, the tested form may be a part): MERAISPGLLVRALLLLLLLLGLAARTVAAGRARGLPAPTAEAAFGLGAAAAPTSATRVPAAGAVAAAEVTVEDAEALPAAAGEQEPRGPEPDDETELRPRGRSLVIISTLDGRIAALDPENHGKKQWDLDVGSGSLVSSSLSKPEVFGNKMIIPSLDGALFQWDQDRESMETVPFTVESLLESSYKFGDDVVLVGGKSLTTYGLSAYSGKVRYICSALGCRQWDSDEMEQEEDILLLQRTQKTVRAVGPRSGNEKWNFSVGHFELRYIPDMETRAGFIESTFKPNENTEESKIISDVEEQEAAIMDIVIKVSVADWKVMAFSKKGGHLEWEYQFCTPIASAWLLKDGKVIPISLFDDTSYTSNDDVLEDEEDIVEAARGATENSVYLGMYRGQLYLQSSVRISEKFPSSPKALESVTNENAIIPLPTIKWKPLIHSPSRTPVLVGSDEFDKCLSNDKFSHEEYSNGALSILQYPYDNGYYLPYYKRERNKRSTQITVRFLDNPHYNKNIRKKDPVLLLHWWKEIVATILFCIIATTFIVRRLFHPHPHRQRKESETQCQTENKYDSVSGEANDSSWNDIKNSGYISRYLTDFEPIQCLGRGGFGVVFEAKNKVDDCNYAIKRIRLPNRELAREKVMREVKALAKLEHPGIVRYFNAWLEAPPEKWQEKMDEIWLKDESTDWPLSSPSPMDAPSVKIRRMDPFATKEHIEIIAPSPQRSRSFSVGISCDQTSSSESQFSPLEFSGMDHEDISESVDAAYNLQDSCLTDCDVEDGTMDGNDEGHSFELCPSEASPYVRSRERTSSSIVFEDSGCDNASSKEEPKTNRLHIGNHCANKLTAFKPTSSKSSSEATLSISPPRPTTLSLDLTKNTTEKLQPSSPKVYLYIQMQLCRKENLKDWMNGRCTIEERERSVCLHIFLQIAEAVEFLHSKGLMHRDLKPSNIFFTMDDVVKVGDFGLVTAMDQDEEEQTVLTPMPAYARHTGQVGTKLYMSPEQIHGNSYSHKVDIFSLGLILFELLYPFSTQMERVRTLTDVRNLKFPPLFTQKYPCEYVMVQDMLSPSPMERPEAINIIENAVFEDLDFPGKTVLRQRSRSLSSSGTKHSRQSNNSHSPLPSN
STAT3 act = STAT3 signaling activation. U3A cells, IL-6 STAT3-luciferase reporter, luminescence; 100% = signal with IL-6 EC80 alone. activation (% of control), % at 5.6 µM. 190,000 compounds, 0.91% hits. AID 871;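 active means activation above the screen-wide mean of compound activation plus 3 SD, cut at about 130% in these data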;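 further: 0% = background luminescence of wells with medium and substrate only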
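Test system: STAT3-luciferase reporter U3A cells; Detection: reporter luminescence signal; Times: 1 h compound pre-exposure, 6 h IL-6 stimulation, 37 °C; Benchmarks: IL-6-only high control; Also added: IL-6 stimulus at 33 ng/mL final.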
AHR act cf = confirmation of human aryl hydrocarbon receptor activators. 2,300 compounds, 87% hits. human cells, AHR-responsive luciferase reporter, luminescence. shares compounds with AHR activator. activation, % at 9 µM. AID 2845; in the data active means activation above about 49%;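 further: HepG2 hepatoma cells carrying a DRE-driven firefly luciferase reporter; 0% = vehicle wells and 100% = reference agonist wells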
PXR counter = PXR activation, counter-screen for AHR activators; shares compounds with AHR activator; cell-based PXR reporter, luciferase luminescence; activation, % at 11.6 µM; 2,300 compounds, 88% hits; AID 434939; in the data active means activation above about 11%;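 further: human hepatoma DPX-2 cells expressing full-length human PXR; 0% = DMSO and 100% = reference agonist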
* marks the source's active call; other numbers are inactive results; . = not tested or not shown.

SMILES	Hsp70 act	PolyA inh	HSF1 inh	AHR activator	PERK inhibitor	STAT3 act	AHR act cf	PXR counter
COc1ccc(C(=O)c2oc3nc(C)cc(C)c3c2N)cc1	-0.3	12.4	6.4	-5.7	-0.6	96.1	.	.
Cc1ccc(C2=NS(=O)(=O)N(C)C(C(=O)NC(C)c3ccccc3)=C2)cc1 (stereo unspecified)	.	3.2	4.9	0.1	.	.	.	.
Cc1nc(NC(=O)c2ccco2)sc1C(=O)O	.	6.5	-2.2	8.0	.	.	.	.
O=C(NC1CCN(C(=S)Nc2ccccc2)CC1)C1CCCCC1	.	23.1	-1.5	0.9	.	.	.	.
COc1cc2cnc(-c3ccccc3)cc2cc1OC	.	.	.	113.9*	.	.	122.2*	14.3*
CCCNC(=O)c1ccccc1NC(=O)c1ccc2c(c1)NC(=O)C(C)S2 (stereo unspecified)	.	-9.0	-2.0	9.4	.	.	.	.
Cn1cc(C(=O)N/N=C/C(Br)=C\c2ccccc2)ccc1=O	-0.2	-9.5	65.1	111.9*	0.5	100.6	76.7*	11.0*
Cc1cc(N2CCCCC2)nc(-c2ccc(Br)cc2)n1	-0.3	-28.2	4.4	80.1*	0.5	79.1	108.8*	3.2
CN1C(=O)/C(=C\c2ccccc2OCc2ccccc2)SC1=S	.	3.4	-4.7	80.6*	.	.	87.1*	19.1*
CCN(CC)c1ccc(NC(=O)c2[nH]c(C)c(C(C)=O)c2C)c(C)c1	0.1	0.5	5.1	1.6	0.3	78.1	.	.
CCOc1cccc(/C=C/c2ccc3cccc(O)c3n2)c1O	.	-6.4	12.1	96.3*	.	.	109.2*	7.8
CN(C)c1nc(-c2ccccc2)nnc1C(F)(F)F	-0.1	-1.8	.	96.2*	-0.3	101.3	114.2*	25.0*
O=C(Nc1nccs1)c1ccc(-c2ccc(Cl)cc2)o1	0.1	-22.3	25.2	83.8*	0.1	90.1	37.4	25.8*
CC(=O)c1c(C)[nH]c(C(=O)Nc2nccs2)c1C	-0.1	2.1	15.3	133.5*	0.7	106.0	73.6*	35.8*
Fc1cccc2sc(Nc3nnc(-c4ccco4)o3)nc12	0.0	13.5	-0.8	150.8*	-2.0	111.9	121.0*	40.5*
COc1ccccc1C(=O)N/N=C/c1c[nH]c2ccccc12	.	-1.7	-7.7	31.9	.	.	.	.
CCOc1ccc2[nH]c3c(NCC(C)C)ncnc3c2c1	.	-3.2	13.3	100.2*	.	.	100.9*	49.3*
Cc1cc(C)n(CC(=O)c2ccccc2)c(=O)c1C#N	-0.1	-9.0	-1.4	99.8*	0.4	112.0	104.6*	21.6*
Clc1ccc(-c2nc(/C=N/N3CCOCC3)c3ccccn23)cc1	-0.1	-24.3	10.3	89.8*	1.2	88.0	77.9*	25.3*
CCOC(=O)CNC(=O)CCc1nnc2ccc(N3CCC(C)CC3)nn12	.	-15.0	5.4	-0.4	.	.	.	.
Cc1nc(Cl)sc1C(=O)Nc1ccc(C(F)(F)F)cc1	.	5.9	8.6	98.6*	.	.	106.3*	.
COc1cccc(-c2ccc3nnc(SCC(=O)Nc4ccc(NC(C)=O)cc4)n3n2)c1	.	8.0	-1.2	2.5	.	.	.	.
Cc1cc(C(=O)NNC(=S)NCC(C)C)no1	0.1	25.2	-3.2	-1.9	0.7	99.1	.	.
CCN(CC)C(=O)Cn1cc(C(=O)C(=O)N2CCc3ccccc32)c2ccccc21	-0.4	-10.3	3.6	97.8*	1.0	100.4	88.5*	243.2*
COC(=O)N/N=C\c1ccccc1OC/C=C/c1ccccc1	.	12.2	13.9	.	.	.	.	.
SMILES	Hsp70 act	PolyA inh	HSF1 inh	AHR activator	PERK inhibitor	STAT3 act	AHR act cf	PXR counter
O=C(NC12CC3CC(CC(C3)C1)C2)N1CCC(O)CC1	0.0	-2.1	-1.2	0.3	1.0	105.3	.	.
Cn1cc(C(=O)N/N=C/C(Br)=C/c2ccccc2)ccc1=O	-0.1	0.8	61.7	116.3*	0.1	97.5	143.4*	10.9*
CCCC(=O)OC1CCS(=O)(=O)c2sccc21 (stereo unspecified)	-0.3	-10.6	-3.3	0.9	-0.2	102.0	.	.
COC(=O)c1sccc1-c1ccc(C(=O)Nc2cccc(Cl)c2)o1	0.1	17.0	7.6	103.7*	-0.4	114.3	73.9*	24.7*
O=C(O)c1ccc(-c2ccc(/C=N/Nc3ccc([N+](=O)[O-])cc3)o2)cc1	.	-2.7	-3.8	13.9	-0.4	.	.	.
CCc1cc(/C(Cc2ccc3ccccc3n2)=N\O)c(O)cc1O	-0.4	4.0	6.7	88.5*	0.3	93.3	55.1*	.
CC(C)c1ccc(N(CCc2ccccn2)C(=O)C(C)(C)C)cc1	.	0.8	1.5	2.8	.	.	.	.
C=CCn1c(SCC(=O)N2CCCC2)nc2c([nH]c3ccccc32)c1=O	.	1.1	-5.0	85.6*	.	.	98.2*	125.1*
COc1ccc(CCN(C)C2CCCN(S(=O)(=O)c3ccc(C)cc3)C2)cc1OC (stereo unspecified)	.	6.5	-1.5	-0.1	.	.	.	.
O=C(CSc1cccc[n+]1[O-])Nc1cc2c(cc1Cl)C(=O)c1ccccc1C2=O	0.2	-8.4	22.6	121.2*	-1.2	110.3	134.6*	54.4*
O=C1CCN(Cc2ccccc2)C=C1c1ccc(C(F)(F)F)cc1	.	.	.	108.3*	.	.	101.6*	118.6*
CC1(C)OC(C(O)(c2ccccc2)c2ccccc2)[C@@H](C(O)(c2ccccc2)c2ccccc2)O1 (stereo partly specified)	.	-7.1	-1.2	-0.2	.	.	.	.
CCOc1ccccc1NC(=O)c1cnc2n(c1=O)CCS2	-0.4	-3.1	2.5	88.4*	0.2	89.9	64.5*	55.2*
Cc1cccc(N(CC(=O)NC2CCCCC2)C(=O)CCC(=O)Nc2nccs2)c1	.	-4.0	6.3	-0.1	.	.	.	.
COc1cc(NC(=O)c2cccc(C)c2)c(Cl)cc1[N+](=O)[O-]	0.1	-3.9	0.1	-10.5	0.0	79.0	.	.
O=c1[nH]c(CN2CCc3ccccc3C2)nc2ccccc12	-0.2	7.5	18.1	85.5*	0.0	105.6	100.2*	67.0*
COc1ccccc1-c1nc(C#N)c(N2CCCCCC2)o1	0.1	-12.5	-3.8	83.1*	-2.1	101.3	79.0*	107.9*
Cn1c(=O)n(CCc2ccccc2)c(=O)c2c1nc1n2CCCN1Cc1ccccc1	0.0	-20.9	4.6	119.1*	-0.8	89.7	82.6*	149.5*
Cc1ccc(Cl)cc1NC(=S)N1CCC(c2ccccc2)C1 (stereo unspecified)	0.1	-11.9	-26.5	0.7	-1.4	99.2	.	.
O=C(Nc1ccc(Br)cc1)c1cnc[nH]1	.	14.3	9.7	108.8*	.	.	67.7*	18.5*
O=C(COc1ccccc1)c1cn(CC(=O)N2CCCC2)c2ccccc12	0.2	29.2	5.8	5.3	-0.1	99.2	.	.
O=[N+]([O-])c1ccc(Cl)cc1CNc1ccc(F)c(F)c1	-0.2	-29.4	-5.1	106.4*	0.4	101.3	80.0*	20.0*
